The source of these data is ChEMBL document CHEMBL4304739, “Discovery of 3-(Indol-5-yl)-indazole Derivatives as Novel Myeloid Differentiation Protein 2/Toll-like Receptor 4 Antagonists for Treatment of Acute Lung Injury” (J Med Chem, 2019).

The subject of data set [1] is Mus musculus. Kind of data set: Antiinflammatory activity in LPS-induced C57BL/6 mouse model of acute lung injury assessed as reduction in TNFalpha mRNA level at 10 mg/kg, iv pretreated for 15 mins followed by LPS stimulation and measured after 6 hrs by SYBR green staining-based qRT-PCR analysis. The class given is functional, organism-based. In short, it runs like this:
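Total lung RNA extracted, with DNase I removal of residual DNA. Quantitative PCR with mouse gene primers; each gene normalized to β-actin. C57BL/6 mice given compound iv 15 min before intraperitoneal LPS (20 mg/kg) and killed at 6 h.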

The target in data set [2] is Serine/threonine-protein kinase PAK 2 (Homo sapiens) (UniProt Q13177). Kind of data set: Inhibition of wild-type human partial length PAK2 (P151 to R525 residues) expressed in bacterial expression system at 1 uM by Kinomescan method. In short, it runs like this:
(§1)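 Binding-competition screen on the KINOMEscan platform, run by the provider, with the test compound at 1 μM. Readout is percent of control: (test signal − positive control signal)/(negative control signal − positive control signal) × 100. The DMSO negative control is set as 100% Ctrl and a control compound as 0% Ctrl. Lower values mean stronger hits.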

The target of data set [3] is Fibroblast growth factor receptor 3 (Homo sapiens) (UniProt P22607). Put plainly: Inhibition of wild-type human partial length FGFR3 (R442 to S771 residues) expressed in bacterial expression system at 1 uM by Kinomescan method. In short, it runs like this:
as §1

Data set [4] deals with Serine/threonine-protein kinase PAK 4 (Homo sapiens) (UniProt O96013). Kind of data set: Inhibition of wild-type human partial length PAK4 (Q144 to R438 residues) expressed in bacterial expression system at 1 uM by Kinomescan method. In short, it runs like this:
as §1

Data set [5] addresses ALK tyrosine kinase receptor (Homo sapiens) (UniProt Q9UM73). Put plainly: Inhibition of wild-type human partial length ALK (I1088 to E1409 residues) expressed in mammalian expression system at 1 uM by Kinomescan method. In short, it runs like this:
as §1

For data set [6], the target named is High affinity nerve growth factor receptor (Homo sapiens) (UniProt P04629). Kind of data set: Inhibition of wild-type human partial length TRKA (G475 to G790 residues) expressed in mammalian expression system at 1 uM by Kinomescan method. In short, it runs like this: (§2)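 Single-concentration screen at 1 μM on the KINOMEscan panel (98 kinases), run by the platform provider. Results are given as percent of control: % Ctrl = [(test signal − positive control signal)/(negative control signal − positive control signal)] × 100. DMSO serves as negative control (100% Ctrl) and a control compound as positive control (0% Ctrl). Lower values mean stronger binding hits.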
Chain of High affinity nerve growth factor receptor (Homo sapiens) (P04629 33-796 limits assumed): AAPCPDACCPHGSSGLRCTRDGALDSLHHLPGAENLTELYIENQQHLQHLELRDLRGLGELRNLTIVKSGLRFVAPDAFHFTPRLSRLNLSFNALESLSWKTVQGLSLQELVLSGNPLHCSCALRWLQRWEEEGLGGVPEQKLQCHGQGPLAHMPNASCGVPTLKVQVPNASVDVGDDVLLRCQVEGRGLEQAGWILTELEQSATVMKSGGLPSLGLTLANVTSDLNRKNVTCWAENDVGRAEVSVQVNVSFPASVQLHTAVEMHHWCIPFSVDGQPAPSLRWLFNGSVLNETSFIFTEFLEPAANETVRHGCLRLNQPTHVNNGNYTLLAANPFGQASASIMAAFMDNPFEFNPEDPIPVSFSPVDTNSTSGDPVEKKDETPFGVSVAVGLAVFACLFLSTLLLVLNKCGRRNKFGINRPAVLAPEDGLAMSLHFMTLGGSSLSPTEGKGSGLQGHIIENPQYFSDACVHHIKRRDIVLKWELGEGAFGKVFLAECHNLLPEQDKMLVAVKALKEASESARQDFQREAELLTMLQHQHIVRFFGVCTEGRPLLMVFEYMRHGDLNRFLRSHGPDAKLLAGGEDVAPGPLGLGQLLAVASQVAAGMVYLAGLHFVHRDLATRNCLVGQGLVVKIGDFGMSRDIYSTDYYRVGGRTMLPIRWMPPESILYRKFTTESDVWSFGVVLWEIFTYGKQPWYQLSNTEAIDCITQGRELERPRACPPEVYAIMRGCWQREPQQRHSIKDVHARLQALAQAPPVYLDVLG

Data set [7] deals with Toll-like receptor 4 (Homo sapiens, UniProt O00206). Kind of data set: Binding affinity to recombinant human C-terminal 10His-tagged TLR4 (Glu24 to Lys631 residues) expressed in mouse NS0 cells by surface plasmon resonance analysis. Background: In SPR one partner is held on a chip, and binding of the other changes the refractive index at the surface.
Chain of Toll-like receptor 4 (O00206 whole entry, the tested form may be a part): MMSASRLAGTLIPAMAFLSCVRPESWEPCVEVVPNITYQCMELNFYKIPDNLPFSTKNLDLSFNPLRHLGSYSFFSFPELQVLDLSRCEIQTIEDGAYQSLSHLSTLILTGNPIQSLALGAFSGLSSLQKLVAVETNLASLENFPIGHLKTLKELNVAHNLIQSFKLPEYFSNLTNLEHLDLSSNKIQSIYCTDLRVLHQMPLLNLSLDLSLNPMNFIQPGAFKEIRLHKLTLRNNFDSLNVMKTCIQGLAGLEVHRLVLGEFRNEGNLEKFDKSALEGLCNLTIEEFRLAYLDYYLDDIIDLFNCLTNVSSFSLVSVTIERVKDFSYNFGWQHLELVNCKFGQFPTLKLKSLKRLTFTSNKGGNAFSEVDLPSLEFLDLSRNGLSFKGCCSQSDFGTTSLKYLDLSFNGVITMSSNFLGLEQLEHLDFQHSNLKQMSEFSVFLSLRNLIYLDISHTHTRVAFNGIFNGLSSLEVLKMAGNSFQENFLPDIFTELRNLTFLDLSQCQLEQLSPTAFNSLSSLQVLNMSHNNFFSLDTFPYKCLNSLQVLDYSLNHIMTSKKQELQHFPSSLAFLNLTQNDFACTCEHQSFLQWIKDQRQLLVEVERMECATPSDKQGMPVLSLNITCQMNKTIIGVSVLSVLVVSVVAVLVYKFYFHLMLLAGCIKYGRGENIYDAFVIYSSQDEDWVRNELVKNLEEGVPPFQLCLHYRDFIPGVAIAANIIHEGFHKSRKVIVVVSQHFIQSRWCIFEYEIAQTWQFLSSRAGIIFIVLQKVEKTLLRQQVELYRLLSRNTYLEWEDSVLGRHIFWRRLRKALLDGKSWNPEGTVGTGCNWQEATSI
Data set [8] is filed under the species Homo sapiens. Kind of data set: Inhibition of EGFP-fused NFkappaB (unknown origin) stably expressed in mouse RAW 264.7 cells assessed as reduction in LPS-induced transcriptional activation at 10 uM measured after 3 hrs by flow cytometric analysis. The format is cell-based. In short, it runs like this: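 RAW264.7 cells stably carrying an NF-κB response element–EGFP reporter (lentiviral, puromycin-selected). Cells treated with 500 ng/mL LPS for 1 h, then vehicle or compound (10 μM) for 3 h. EGFP signal measured by flow cytometry.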
In general terms: Flow cytometry measures light scatter and fluorescence of single cells or particles in a stream.

Data set [9] relates to Peritoneal macrophage. Kind of data set: Cytotoxicity against ICR mouse peritoneal macrophages assessed as reduction in cell viability up to 20 uM measured after 24 hrs by MTT assay. The class given is cell-based. In short, it runs like this:
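Peritoneal macrophages from ICR mice, 2.0×10^4 cells/well in DMEM with 10% FBS. Cells exposed to compound for 24 h, then MTT (5 mg/ml in 0.9% NaCl) added for 4 h at 37 °C in 5% CO2. Absorbance read at 490 nm; final DMSO 0.1%.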
(In general: Tetrazolium dyes change colour on reduction, which living cells bring about.)

The subject of data set [10] is Mus musculus. Put plainly: Antiinflammatory activity in LPS-induced C57BL/6 mouse model of acute lung injury assessed as reduction in F4/80 positive macrophage at 5 to 10 mg/kg, iv pretreated for 15 mins followed by LPS stimulation and measured after 6 hrs by ABC/hematoxylin staining-based immunohistochemistry analysis. The class given is functional, organism-based. In short, it runs like this:
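Male C57BL/6 mice (18−22 g; n=8 per group). Compound in 0.1% CMC-Na given by tail vein injection 15 min before intraperitoneal LPS (20 mg/kg); controls received saline. Mice were sacrificed 6 h after LPS, and serum and lung tissue were collected.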

Data set [11] concerns the target Ribosomal protein S6 kinase alpha-3 (Homo sapiens) (UniProt P51812). Kind of data set: Inhibition of wild-type human partial length N-terminal RSK2 kinase domain 1 (M1 to D394 residues) expressed in mammalian expression system at 1 uM by Kinomescan method. In short, it runs like this:
as §1

Data set [12] addresses Macrophage colony-stimulating factor 1 receptor (Homo sapiens) (UniProt P07333). Put plainly: Inhibition of wild-type human partial length CSF1R (I564 to S939 residues) expressed in bacterial expression system at 1 uM by Kinomescan method. In short, it runs like this:
as §1

Data set [13] deals with Epidermal growth factor receptor (Homo sapiens) (UniProt P00533). Kind of data set: Inhibition of wild-type human partial length EGFR (R669 to V1011 residues) expressed in bacterial expression system at 1 uM by Kinomescan method. In short, it runs like this: (§3)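 KINOMEscan competition binding panel (98 kinases) run by the provider, compound screened once at 1 μM. Read-out is percent of control: [(test signal − positive control signal)/(negative control signal − positive control signal)] × 100. DMSO negative control sets 100% Ctrl and a control compound sets 0% Ctrl; lower values mean stronger hits.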

The target of data set [14] is Cyclin-dependent kinase 19 (Homo sapiens) (UniProt Q9BWU1). Kind of data set: Inhibition of wild-type human partial length CDK11 (M1 to N360 residues) expressed in bacterial expression system at 1 uM by Kinomescan method. In short, it runs like this:
as §1

The test system of data set [15] is Mast/stem cell growth factor receptor Kit (Homo sapiens), P10721 [V559D,T670I]. Put plainly: Inhibition of human partial length KIT V559D/T670I double mutant (Y545 to D952 residues) expressed in bacterial expression system at 1 uM by Kinomescan method. In short, it runs like this: as §3
Chain of Mast/stem cell growth factor receptor Kit (Homo sapiens), P10721 [V559D,T670I] (P10721 whole entry V559D/T670I, the tested form may be a part): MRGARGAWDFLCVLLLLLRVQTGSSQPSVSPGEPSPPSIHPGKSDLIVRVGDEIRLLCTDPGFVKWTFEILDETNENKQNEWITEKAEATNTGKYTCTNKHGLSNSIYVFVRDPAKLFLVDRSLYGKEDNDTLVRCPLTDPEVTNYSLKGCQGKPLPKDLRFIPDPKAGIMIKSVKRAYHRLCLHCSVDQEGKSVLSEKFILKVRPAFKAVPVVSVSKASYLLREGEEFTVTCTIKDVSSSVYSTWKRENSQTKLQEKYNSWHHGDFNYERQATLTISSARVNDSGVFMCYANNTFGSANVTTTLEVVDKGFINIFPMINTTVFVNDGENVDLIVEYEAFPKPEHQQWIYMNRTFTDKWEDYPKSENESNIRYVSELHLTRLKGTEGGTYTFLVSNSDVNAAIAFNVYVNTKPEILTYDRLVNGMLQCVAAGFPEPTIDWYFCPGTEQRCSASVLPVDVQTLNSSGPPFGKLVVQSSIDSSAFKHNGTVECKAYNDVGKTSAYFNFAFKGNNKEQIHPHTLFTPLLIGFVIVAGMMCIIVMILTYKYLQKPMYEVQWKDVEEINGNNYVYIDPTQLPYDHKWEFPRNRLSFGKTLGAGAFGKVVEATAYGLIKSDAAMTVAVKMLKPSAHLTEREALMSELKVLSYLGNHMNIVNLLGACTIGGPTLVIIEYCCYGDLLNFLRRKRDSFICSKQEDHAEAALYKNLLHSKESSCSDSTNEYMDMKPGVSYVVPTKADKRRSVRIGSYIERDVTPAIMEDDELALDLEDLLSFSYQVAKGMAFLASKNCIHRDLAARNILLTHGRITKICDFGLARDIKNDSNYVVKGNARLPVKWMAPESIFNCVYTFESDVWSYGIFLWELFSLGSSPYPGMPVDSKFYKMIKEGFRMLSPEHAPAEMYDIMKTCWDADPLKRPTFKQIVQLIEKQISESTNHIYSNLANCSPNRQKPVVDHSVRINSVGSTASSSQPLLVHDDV
In data set [16] the target is Cyclin-dependent kinase 9 (Homo sapiens) (UniProt P50750). Put plainly: Inhibition of wild-type human full length CDK9 (M1 to F372 residues) expressed in bacterial expression system at 1 uM by Kinomescan method. In short, it runs like this: (§4)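 KINOMEscan competition binding screen at 1 μM compound. Results reported as % of control = (test − positive control)/(DMSO negative control − positive control) × 100, where lower values mean stronger hits.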
Chain of Cyclin-dependent kinase 9 (Homo sapiens) (P50750 whole entry, the tested form may be a part): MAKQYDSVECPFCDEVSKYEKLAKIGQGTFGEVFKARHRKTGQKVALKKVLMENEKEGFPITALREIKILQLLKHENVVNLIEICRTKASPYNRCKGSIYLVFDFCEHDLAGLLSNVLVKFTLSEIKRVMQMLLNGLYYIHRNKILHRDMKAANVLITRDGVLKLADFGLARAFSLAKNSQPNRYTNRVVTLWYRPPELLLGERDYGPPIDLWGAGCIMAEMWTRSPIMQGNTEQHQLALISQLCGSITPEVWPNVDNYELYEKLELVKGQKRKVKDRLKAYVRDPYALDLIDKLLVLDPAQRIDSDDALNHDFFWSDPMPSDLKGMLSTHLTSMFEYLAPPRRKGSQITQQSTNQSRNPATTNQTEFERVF

In data set [17] the target is Mitogen-activated protein kinase 9 (Homo sapiens) (UniProt P45984). Kind of data set: Inhibition of wild-type human full length JNK2 (M1 to Q382 residues) expressed in mammalian expression system at 1 uM by Kinomescan method. In short, it runs like this: as §4
Chain of Mitogen-activated protein kinase 9 (Homo sapiens) (P45984 whole entry, looked up, the tested form may be a part): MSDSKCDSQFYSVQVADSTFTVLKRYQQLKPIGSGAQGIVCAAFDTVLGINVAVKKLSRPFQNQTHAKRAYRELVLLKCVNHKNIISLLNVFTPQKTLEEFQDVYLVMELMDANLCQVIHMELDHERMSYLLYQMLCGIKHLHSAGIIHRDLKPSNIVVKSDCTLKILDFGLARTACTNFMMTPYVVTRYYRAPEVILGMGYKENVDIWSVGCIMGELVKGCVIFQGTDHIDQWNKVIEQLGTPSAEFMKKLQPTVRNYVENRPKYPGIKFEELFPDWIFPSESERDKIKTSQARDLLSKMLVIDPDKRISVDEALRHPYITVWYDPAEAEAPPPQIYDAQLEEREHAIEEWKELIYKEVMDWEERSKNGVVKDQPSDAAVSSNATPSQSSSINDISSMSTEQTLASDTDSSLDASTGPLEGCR
Data set [18] addresses Vascular endothelial growth factor receptor 2 (Homo sapiens) (UniProt P35968). Kind of data set: Inhibition of wild-type human partial length VEGFR2 (R787 to P1253 residues) expressed in mammalian expression system at 1 uM by Kinomescan method. In short, it runs like this:
as §2

Data set [19] has as its target Proto-oncogene tyrosine-protein kinase receptor Ret (Homo sapiens) (UniProt P07949). Kind of data set: Inhibition of wild-type human partial length RET (E713 to D1014 residues) expressed in bacterial expression system at 1 uM by Kinomescan method. In short, it runs like this: as §1
For data set [20], the target named is Proto-oncogene tyrosine-protein kinase Src (Homo sapiens) (UniProt P12931). Put plainly: Inhibition of wild-type human partial length SRC (L240 to L536 residues) expressed in bacterial expression system at 1 uM by Kinomescan method. In short, it runs like this: as §2

pKd: −log10 of the molar value. The source made the active and inactive calls. The calls are words filed in the database; no cut-off is given here.

Chain of Proto-oncogene tyrosine-protein kinase receptor Ret (Homo sapiens) (P07949 whole entry, the tested form may be a part): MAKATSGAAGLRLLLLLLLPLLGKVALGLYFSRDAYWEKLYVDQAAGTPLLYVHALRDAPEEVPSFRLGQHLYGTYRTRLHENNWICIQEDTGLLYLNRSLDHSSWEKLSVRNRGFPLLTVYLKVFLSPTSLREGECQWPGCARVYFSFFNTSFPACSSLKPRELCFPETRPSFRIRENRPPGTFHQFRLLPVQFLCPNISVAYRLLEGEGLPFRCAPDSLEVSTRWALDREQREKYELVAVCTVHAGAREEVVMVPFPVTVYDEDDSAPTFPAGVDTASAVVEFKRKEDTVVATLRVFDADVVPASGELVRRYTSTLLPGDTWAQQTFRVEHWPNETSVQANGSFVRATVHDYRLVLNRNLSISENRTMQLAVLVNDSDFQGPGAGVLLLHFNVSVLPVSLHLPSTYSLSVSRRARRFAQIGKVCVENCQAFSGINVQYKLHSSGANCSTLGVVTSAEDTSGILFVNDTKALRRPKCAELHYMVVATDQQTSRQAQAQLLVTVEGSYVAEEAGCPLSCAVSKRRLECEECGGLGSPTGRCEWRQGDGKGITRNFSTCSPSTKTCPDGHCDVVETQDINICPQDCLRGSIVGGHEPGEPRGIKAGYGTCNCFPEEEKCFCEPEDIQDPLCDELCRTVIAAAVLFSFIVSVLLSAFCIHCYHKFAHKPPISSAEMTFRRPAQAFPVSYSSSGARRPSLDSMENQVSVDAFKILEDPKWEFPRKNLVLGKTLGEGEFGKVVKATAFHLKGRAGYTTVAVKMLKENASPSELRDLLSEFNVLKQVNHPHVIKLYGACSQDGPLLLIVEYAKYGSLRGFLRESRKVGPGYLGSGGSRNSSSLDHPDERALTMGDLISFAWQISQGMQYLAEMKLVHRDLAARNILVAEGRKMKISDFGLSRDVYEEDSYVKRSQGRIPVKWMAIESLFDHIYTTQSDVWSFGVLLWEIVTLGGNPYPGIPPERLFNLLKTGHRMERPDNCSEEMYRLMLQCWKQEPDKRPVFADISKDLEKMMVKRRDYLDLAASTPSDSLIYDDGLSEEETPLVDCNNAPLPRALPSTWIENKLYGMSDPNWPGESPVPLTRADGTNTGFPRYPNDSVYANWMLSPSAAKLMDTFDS
Chain of Serine/threonine-protein kinase PAK 2 (Homo sapiens) (Q13177 whole entry, the tested form may be a part): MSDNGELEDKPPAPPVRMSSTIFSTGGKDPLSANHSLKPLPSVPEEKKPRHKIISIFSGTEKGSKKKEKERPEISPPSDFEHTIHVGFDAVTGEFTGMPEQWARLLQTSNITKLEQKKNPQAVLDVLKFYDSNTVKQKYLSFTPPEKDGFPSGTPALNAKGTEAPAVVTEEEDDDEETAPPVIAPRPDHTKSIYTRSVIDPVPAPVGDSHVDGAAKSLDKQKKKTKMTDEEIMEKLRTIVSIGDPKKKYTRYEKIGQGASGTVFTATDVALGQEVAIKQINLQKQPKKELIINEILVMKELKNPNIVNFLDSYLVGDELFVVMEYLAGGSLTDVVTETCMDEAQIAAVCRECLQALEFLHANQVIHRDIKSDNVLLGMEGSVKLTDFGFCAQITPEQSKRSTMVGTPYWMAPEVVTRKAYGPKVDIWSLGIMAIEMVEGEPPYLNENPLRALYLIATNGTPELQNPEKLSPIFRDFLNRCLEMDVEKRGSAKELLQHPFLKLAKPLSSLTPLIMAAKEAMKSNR

One may read the pKd as the negative decadic logarithm of the Kd, by convention in mol/L. For `O=C(Nc1ccc2[nH]nc(-c3ccc4[nH]ccc4c3)c2c1)c1c(Cl)cccc1Cl`, the result in data set [1] and in data set [10] was Active. Besides, the inhibition result in data set [2], in [3], in data set [4], in data set [5], in data set [6] and in [11] was “inactive” each time. The inhibition result in data set [12], in data set [13], in [14], in data set [15], in data set [16] and in data set [17] was “inactive” each time. In addition, the inhibition result in data set [18], in data set [19] and in [20] was “inactive” in each case. The negative-log Kd (pKd) in data set [7] was 3.84. The inhibition result in data set [8] is “Active”. Moreover, the Activity result in data set [9] was “Non-Toxic”.
